This sample holds only a part of the variants without activity.
B1: tRNA (parent)
chain: GUUCCGUUGGCGUAAUGGUAACGCGUCUCCCUCCUAAGGAGAAGACUGCGGGUUCGAGUCCCGUACGGAACG

Variants of: B1
Test: yeast fitness relative to wild type (ratio to wild type); higher = fitter; tRNA-Arg(CCU), competitive growth, 37 C, YPD
Method in brief: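 For this measurement, the tRNA-Arg(CCU) gene was varied by chemical synthesis at a 3% per-site mutation rate across 69 sites, and each variant was placed at the native genomic locus in Saccharomyces cerevisiae. The pooled strains went through a 24-hour competition in YPD at 37°C in six parallel replicates, with amplicons from start and end populations read by 100-nucleotide paired-end sequencing. Darwinian fitness relative to wild type followed from the change in each genotype's frequency. Genotypes needed ≥ 100 starting reads, and estimates < 0.5 were set to 0.5.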

Variant	yeast fitness
G17C G39A G52A	≤ 0.5
G17C G39C	0.59
G17C G39C G63A	≤ 0.5
G17C G41A G56C	0.619
G17C G44A A45C	≤ 0.5
G17C G48C	0.709
G17C G48C G67C	≤ 0.5
G17C G50A	0.616
G17C G51A A65C	≤ 0.5
G17C G51A G63C A69U	≤ 0.5
G17C G51C C66U	≤ 0.5
G17C G52C U64A	≤ 0.5
G17C G56A	0.709
G17C G56C	0.633
G17C G56C A57G G68U	0.571
G17C G58C	0.528
G17C G63C	≤ 0.5
G17C G63C C66U	≤ 0.5
G17C G67C	0.723
G17C U19A A36C A37U C60G G67C	≤ 0.5
G17C U19A C24G U26A C34U	≤ 0.5
G17C U19A C49G	0.517
G17C U19C A20G G68U	≤ 0.5
G17C U19C A40G U47G	≤ 0.5

Variant	yeast fitness
G17C U19C C24A U32C	≤ 0.5
G17C U26C C46U A65U	0.558
G17C U26G G39C A40U	≤ 0.5
G17C U28A C30A C31A	0.623
G17C U28A C34G G38A U59A	≤ 0.5
G17C U28C C55A C60A	≤ 0.5
G17C U32A C46A	0.582
G17C U32A C46A A69U	≤ 0.5
G17C U32C A42U	0.559
G17C U35A	≤ 0.5
G17C U35C G51A C66G	≤ 0.5
G17C U47C	0.711
G17C U47G C66U G67A A69U	≤ 0.5
G17C U53A G56A A57C A65C	≤ 0.5
G17C U53G A70U	0.564
G17C U54C	0.536
G17U A40U A42U C49G G51A C66A G68C	0.536
G17U C24U	0.84
G17U C29G	0.544
G17U U19G A37G C66U A69U	0.561
G17U U35C A37U A57C	≤ 0.5
G18A A20C C34U A36U G39C	0.539
G18A A20G A69U	0.542
G18A A20G U26G G50C G63C	≤ 0.5

Variant	yeast fitness
G18A A20G U35C G58A C60G	0.558
G18A A20U A36U A65C	0.706
G18A A20U A36U C62U	≤ 0.5
G18A A20U A42G	≤ 0.5
G18A A20U C22U U28A C33U G44C	0.524
G18A A20U C29G A37U	0.563
G18A A20U C31U	0.545
G18A A20U C49G U54A G68U A69U	≤ 0.5
G18A A20U C62A A70C	0.552
G18A A21C C30U C34A	≤ 0.5
G18A A21C G39A C55U C60G A69U	0.523
G18A A21U U32A G56A	0.561
G18A A36C G48A	≤ 0.5
G18A A36U	0.66
G18A A36U C61A	≤ 0.5
G18A A37G C61U	≤ 0.5
G18A A40C U47G A65C	≤ 0.5
G18A A40G	0.74
G18A A40U A42U A65C	0.534
G18A A42C A69U	0.542
G18A A42C C61A	≤ 0.5
G18A A42C G48A C60A	≤ 0.5
G18A A42G	0.692
G18A A43C C66G	0.505

Variant	yeast fitness
G18A A43G A65C	0.595
G18A A43U	0.637
G18A A45C C49U	0.667
G18A A45C C55U C61G	≤ 0.5
G18A A57G G58C	0.63
G18A A57U G58C	≤ 0.5
G18A A69C	0.926
G18A A70U	0.956
G18A C22A A37C G41C C55G U64A	≤ 0.5
G18A C22A U28C A40C	≤ 0.5
G18A C22G C27G C49U G58A	0.608
G18A C22U	0.636
G18A C22U A40C G68C	≤ 0.5
G18A C24A	0.564
G18A C24A C31A	≤ 0.5
G18A C24G C27U C62U	≤ 0.5
G18A C24G G38C	0.724
G18A C24U U47G	≤ 0.5
G18A C27A	0.726
G18A C27A G68C	≤ 0.5
G18A C27U A37G A70C	≤ 0.5
G18A C27U C31A	≤ 0.5
G18A C29U	0.813
G18A C29U C30U A57G	≤ 0.5

Variant	yeast fitness
G18A C29U C31A C66U	≤ 0.5
G18A C30A U32A U35G	≤ 0.5
G18A C30A U32A U35G G67A	≤ 0.5
G18A C30G	≤ 0.5
G18A C30G G38C	0.529
G18A C30G G41C	≤ 0.5
G18A C30G G44C	0.646
G18A C30U A40G C46U	≤ 0.5
G18A C30U A40U G44C	≤ 0.5
G18A C30U C55A	0.592
G18A C30U U47G	≤ 0.5
G18A C31A	0.554
G18A C31A G56C A69C	≤ 0.5
G18A C31G A70U	0.687
G18A C31G C34A U47C	≤ 0.5
G18A C31G G41A G52C C60U C62G C66G	≤ 0.5
G18A C31G U47C	≤ 0.5
G18A C31U A70G	0.726
G18A C31U A70U	0.656
G18A C31U G41A	0.647
G18A C33U A57G	≤ 0.5
G18A C33U C46G	0.634
G18A C34G C55G A65U	≤ 0.5
G18A C34U	≤ 0.5

Variant	yeast fitness
G18A C34U A36G	0.525
G18A C34U A40G U47C	≤ 0.5
G18A C34U C60U	≤ 0.5
G18A C34U G48A A65C	≤ 0.5
G18A C46A	0.692
G18A C46A G63C	0.604
G18A C46G	0.749
G18A C46U	0.749
G18A C46U C49U U59C G68A	≤ 0.5
G18A C46U G50U C60G A70G	≤ 0.5
G18A C46U U59C G68A	0.53
G18A C49A A65U	0.558
G18A C49U	0.892
G18A C49U U54C	0.539
G18A C55G	0.554
G18A C55U	0.554
G18A C60A G67A	≤ 0.5
G18A C62A	0.513
G18A C62G G68C	≤ 0.5
G18A C62G G68U	≤ 0.5
G18A C62U U64A	0.517
G18A G23A A43C U59A	≤ 0.5
G18A G25A	0.665
G18A G25A C29G C34A G63C	≤ 0.5

Variant	yeast fitness
G18A G25A C31U	0.63
G18A G25A C46U U59C G68A	≤ 0.5
G18A G25C A43U	0.6
G18A G25C A43U A69C	≤ 0.5
G18A G25C A43U U59A G63A	≤ 0.5
G18A G25C A70U	0.555
G18A G25C C30G G41U A57U	≤ 0.5
G18A G25C C30G G41U C55G	≤ 0.5
G18A G41C A42C C49U	0.522
G18A G41C A42G U54A	≤ 0.5
G18A G41C U54A G63A	≤ 0.5
G18A G44A	0.637
G18A G44A A57G	≤ 0.5
G18A G44C	0.767
G18A G44C A65U	0.537
G18A G48A A57C U59C	≤ 0.5
G18A G50A	0.853
G18A G50C C55G C62A	0.561
G18A G50C G56C	≤ 0.5
G18A G51A A57U	0.536
G18A G51A A70G	≤ 0.5
G18A G51C	≤ 0.5
G18A G51C A65G	≤ 0.5

From the RNAGym collection of RNA variant scans (doi:10.1126/science.aae0568)
